Laboratory results reported in ChEMBL document CHEMBL1128202, “Identification of a series of 3-(benzyloxy)-1-azabicyclo[2.2.2]octane human NK1 antagonists” (J Med Chem, 1995).
pIC50: −log10 of the molar value.

Columns and labels:
[1] = target: Substance-P receptor (Homo sapiens, UniProt P25103); assay: Inhibition of binding of [125I]SP to the CHO cell line expressing human Tachykinin receptor 1; format: cell-based
[2] = test system: Cavia porcellus; assay: Inhibition of SP-induced extravasation in the skin of guinea pig after oral administration of a dose of 10 (ug/kg); format: functional
How it was run: (§1)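 Guinea pigs given test compound (po or ip); dorsal skin shaved and Evans blue (0.5 mL, 2.5 g/100 mL saline) injected iv. 10 min later, SP (0.5 pmol in 0.1% HSA saline) injected intradermally; 1 h exposure, then CO2 euthanasia. 6-mm punch biopsies of injection sites; dye extracted overnight in formamide at 45 °C. Read-out: % inhibition of Evans blue leakage.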

[3] = test system: Cavia porcellus; assay: Inhibition of SP-induced extravasation in the skin of guinea pig after intraperitoneal administration of a dose of 1 (ug/kg); format: functional; how it was run: as §1
[4] = test system: Cavia porcellus; assay: Inhibition of SP-induced extravasation in the skin of guinea pig after intraperitoneal administration of a dose of 3 (ug/kg); format: functional; how it was run: as §1
[5] = test system: Cavia porcellus; assay: Inhibition of SP-induced extravasation in the skin of guinea pig after intraperitoneal administration of a dose of 10 (ug/kg); format: functional; how it was run: as §1
[6] = test system: Cavia porcellus; assay: Inhibition of SP-induced extravasation in the skin of guinea pig after intraperitoneal administration of a dose of 30 (ug/kg); format: functional; how it was run: as §1
[7] = test system: Cavia porcellus; assay: Inhibition of SP-induced extravasation in the skin of guinea pig after […] administration of a dose of 10 (ug/kg); format: functional; how it was run: as §1

Substance-P receptor, sequence (P25103 whole entry): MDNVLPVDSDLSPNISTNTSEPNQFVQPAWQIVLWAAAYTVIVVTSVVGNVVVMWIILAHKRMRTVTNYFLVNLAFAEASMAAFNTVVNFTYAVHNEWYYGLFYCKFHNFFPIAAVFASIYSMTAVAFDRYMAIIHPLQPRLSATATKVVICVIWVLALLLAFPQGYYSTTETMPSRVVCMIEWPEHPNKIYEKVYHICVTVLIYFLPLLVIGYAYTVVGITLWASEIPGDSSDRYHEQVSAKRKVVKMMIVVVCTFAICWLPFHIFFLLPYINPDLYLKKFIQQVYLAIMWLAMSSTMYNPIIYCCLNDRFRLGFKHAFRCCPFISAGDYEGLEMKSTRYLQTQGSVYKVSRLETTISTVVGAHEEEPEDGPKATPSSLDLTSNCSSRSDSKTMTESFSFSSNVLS

SMILES	pIC50 [1]	further results
COc1cc(C)cc(COC2C3CCN(CC3)C2C(c2ccccc2)c2ccccc2)c1 (stereo in doubt; 77)	8.72	
c1ccc(COC2C3CCN(CC3)C2C(c2ccccc2)c2ccccc2)cc1 (stereo not given)	6.96	
Cc1ccc(COC2C3CCN(CC3)C2C(c2ccccc2)c2ccccc2)cc1C (stereo not given)	6.76	
Cc1cc(COC2C3CCN(CC3)C2C(c2ccccc2)c2ccccc2)cc([Si](C)(C)C)c1 (stereo not given)	9.05	
N#Cc1cccc(COC2C3CCN(CC3)C2C(c2ccccc2)c2ccccc2)c1 (stereo not given)	6.90	
Clc1cc(Cl)cc(COC2C3CCN(CC3)C2C(c2ccccc2)c2ccccc2)c1 (stereo in doubt; 68)	8.05	
FC(F)(F)c1cc(COC2C3CCN(CC3)C2Cc2ccccc2)cc(C(F)(F)F)c1 (stereo not given)	6.99	
FC(F)(F)c1cc(COC2C3CCN(CC3)C2C(Cc2ccccc2)c2ccccc2)cc(C(F)(F)F)c1 (stereo in doubt; 89)	8.00	
Cc1cc(C)cc(COC2C3CCN(CC3)C2C(c2ccccc2)c2ccccc2)c1 (stereo in doubt; 72)	9.05	Inhibition [2]: 45%
N#Cc1ccccc1COC1C2CCN(CC2)C1C(c1ccccc1)c1ccccc1 (stereo not given)	7.07	
Clc1ccc(COC2C3CCN(CC3)C2C(c2ccccc2)c2ccccc2)cc1 (stereo not given)	6.38	
Cc1ccc(C)c(COC2C3CCN(CC3)C2C(c2ccccc2)c2ccccc2)c1 (stereo not given)	7.44	
FC(F)(F)c1cc(COC2C3CCN(CC3)C2C(Cc2ccccc2)c2ccccc2)cc(C(F)(F)F)c1 (stereo in doubt; 88)	6.37	
FC(F)(F)c1cc(COC2C3CCN(CC3)C2C(c2ccccc2)c2ccccc2)cc(C(F)(F)F)c1 (stereo in doubt; 69)	8.80	
Cc1cc(C)cc(COC2C3CCN(CC3)C2C(Cc2ccccc2)c2ccccc2)c1 (stereo in doubt; 85)	8.49	
Cc1ccccc1COC1C2CCN(CC2)C1C(c1ccccc1)c1ccccc1 (stereo not given)	6.82	
FC(F)(F)c1cc(CO[C@H]2C3CCN(CC3)[C@@H]2C(c2ccccc2)c2ccccc2)cc(C(F)(F)F)c1	9.70	Inhibition [2]: 70%
Cc1cc(C)cc(COC2C3CCN(CC3)C2Cc2ccccc2)c1 (stereo not given)	6.97	
COc1cc(C)cc(COC2C3CCN(CC3)C2C(c2ccccc2)c2ccccc2)c1 (stereo in doubt; 78)	8.82	
Fc1cc(F)cc(COC2C3CCN(CC3)C2C(c2ccccc2)c2ccccc2)c1 (stereo not given)	7.48	
FC(F)(F)c1cc(COC2C3CCN(CC3)C2C(c2ccccc2)C2CCCCC2)cc(C(F)(F)F)c1 (stereo not given)	8.12	
Cc1cc(C)cc(COC2C3CCN(CC3)C2C(Cc2ccccc2)c2ccccc2)c1 (stereo in doubt; 90)	6.45	
FC(F)(F)c1ccccc1COC1C2CCN(CC2)C1C(c1ccccc1)c1ccccc1 (stereo not given)	7.17	
Fc1ccc(COC2C3CCN(CC3)C2C(c2ccccc2)c2ccccc2)cc1 (stereo not given)	6.60	
FC(F)(F)c1cc(COC2C3CCN(CC3)C2C(c2ccccc2)c2ccccc2)cc(C(F)(F)F)c1 (stereo in doubt; 70)	8.57	

SMILES	pIC50 [1]	further results
COc1cccc(COC2C3CCN(CC3)C2C(c2ccccc2)c2ccccc2)c1 (stereo not given)	7.25	
Fc1ccccc1COC1C2CCN(CC2)C1C(c1ccccc1)c1ccccc1 (stereo not given)	7.03	
Cc1cccc(COC2C3CCN(CC3)C2C(c2ccccc2)c2ccccc2)c1 (stereo not given)	7.70	
Cc1cc(C)cc(COC2C3CCN(CC3)C2C(Cc2ccccc2)c2ccccc2)c1 (stereo in doubt; 86)	7.64	
COc1cc(COC2C3CCN(CC3)C2C(c2ccccc2)c2ccccc2)cc(OC)c1 (stereo in doubt; 76)	8.08	
N#Cc1ccc(COC2C3CCN(CC3)C2C(c2ccccc2)c2ccccc2)cc1 (stereo not given)	6.02	
Fc1ccc(F)c(COC2C3CCN(CC3)C2C(c2ccccc2)c2ccccc2)c1 (stereo not given)	6.97	
Clc1cccc(COC2C3CCN(CC3)C2C(c2ccccc2)c2ccccc2)c1 (stereo not given)	7.21	
c1ccc(CN[C@H]2C3CCN(CC3)[C@H]2C(c2ccccc2)c2ccccc2)cc1	10.07	
Brc1ccccc1COC1C2CCN(CC2)C1C(c1ccccc1)c1ccccc1 (stereo not given)	7.43	
FC(F)(F)c1cccc(COC2C3CCN(CC3)C2C(c2ccccc2)c2ccccc2)c1 (stereo not given)	6.52	
FC(F)(F)c1cc(CO[C@H]2C3CCN(CC3)[C@H]2C(c2ccccc2)c2ccccc2)cc(C(F)(F)F)c1 [L-709210]	9.70	Inhibition [3]: 6%; Inhibition [4]: 59%; Inhibition [2]: 76%; Inhibition [5]: 92%; Inhibition [6]: 100%
Cc1cc(C)cc(COC2C3CCN(CC3)C2C(c2ccccc2)c2ccccc2)c1 (stereo in doubt; 73)	9.59	Inhibition [7]: 89%; Inhibition [2]: 40%
Clc1ccccc1COC1C2CCN(CC2)C1C(c1ccccc1)c1ccccc1 (stereo not given)	7.10	
FC(F)(F)c1ccc(COC2C3CCN(CC3)C2C(c2ccccc2)c2ccccc2)cc1 (stereo not given)	6.43	
COc1cc(COC2C3CCN(CC3)C2C(c2ccccc2)c2ccccc2)cc(OC)c1 (stereo in doubt; 75)	8.03	
FC(F)(F)c1cc(CO[C@@H]2C3CCN(CC3)[C@@H]2C(c2ccccc2)c2ccccc2)cc(C(F)(F)F)c1	6.52	Inhibition [2]: -17%
c1ccc(Oc2cccc(COC3C4CCN(CC4)C3C(c3ccccc3)c3ccccc3)c2)cc1 (stereo not given)	7.21	
Cc1ccc(COC2C3CCN(CC3)C2C(c2ccccc2)c2ccccc2)cc1 (stereo not given)	6.61	
FC(F)(F)c1cc(CO[C@@H]2C3CCN(CC3)[C@H]2C(c2ccccc2)c2ccccc2)cc(C(F)(F)F)c1	6.90	
FC(F)(F)c1cc(COC2C3CCN(CC3)C2C(Cc2ccccc2)c2ccccc2)cc(C(F)(F)F)c1 (stereo in doubt; 87)	8.41	
O=[N+]([O-])c1cccc(COC2C3CCN(CC3)C2C(c2ccccc2)c2ccccc2)c1 (stereo not given)	6.71	
Clc1cc(Cl)cc(COC2C3CCN(CC3)C2C(c2ccccc2)c2ccccc2)c1 (stereo in doubt; 67)	8.46	
Fc1cccc(COC2C3CCN(CC3)C2C(c2ccccc2)c2ccccc2)c1 (stereo not given)	7.43	
Cc1cc(I)cc(COC2C3CCN(CC3)C2C(c2ccccc2)c2ccccc2)c1 (stereo not given)	9.49	
